Here are results for one compound from ChEMBL document CHEMBL4342470, “Detection of Active Granzyme A in NK92 Cells with Fluorescent Activity-Based Probe” (J Med Chem, 2020).

The source made the active and inactive calls. No cut-off for these calls is given here.

The target of assay [1] is T1, Granzyme A (Homo sapiens) (UniProt P12544).
T1 sequence (whole entry): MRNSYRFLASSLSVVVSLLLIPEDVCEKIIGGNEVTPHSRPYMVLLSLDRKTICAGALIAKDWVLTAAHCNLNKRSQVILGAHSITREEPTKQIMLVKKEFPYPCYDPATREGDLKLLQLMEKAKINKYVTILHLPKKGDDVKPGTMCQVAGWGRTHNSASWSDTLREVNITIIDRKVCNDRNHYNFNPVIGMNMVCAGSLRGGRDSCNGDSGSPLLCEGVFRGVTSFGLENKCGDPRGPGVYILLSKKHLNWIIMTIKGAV
Nature of the assay: Inhibition of Granzyme A (unknown origin) expressed in Pichia pastoris assessed as second- order inhibition rate constant (Kobs/I ratio) pre-incubated with SK15 substrate for 15 mins before enzyme addition by spectrofluorometry. In a few lines: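 Recombinant GrA at 350 nM, pre-warmed at 37 °C, added to SK15 substrate that had been preincubated 15 min at 37 °C with varied inhibitor or probe (inhibitor range 714–333 nM, SK15 10 μM). Tris/NaCl/CaCl2/Tween-20 buffer, pH 7.5. AMC-type fluorescence at 355/460 nm under pseudo-first-order conditions to give kobs/I. Mean of at least three experiments with standard deviation.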

For assay [2], the target named is T1, Granzyme A (Homo sapiens). Nature of the assay: Inhibition of Granzyme A (unknown origin) expressed in Pichia pastoris using SK15 substrate by spectrofluorometry relative to control. The gist of the method:
(§1)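 Each enzyme preincubated 30 min at 37 °C with 10 μM compound, then its matched ACC substrate added (SK15 for GrA, GrKref, GrBref, Ac-KVPL-ACC for GrM, and the PR3 and hNE substrates). Enzyme levels: GrK 488 nM, GrB 18 nM, GrM 74 nM, hNE 3.3 nM, PR3 3.4 nM. Reference substrates at 200 μM. Fluorescence read at 355/460 nm; residual activity relative to an untreated enzyme control.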

The target of assay [3] is Granzyme B (Homo sapiens) (UniProt P10144). In words: Inhibition of Granzyme B (unknown origin) expressed in Pichia pastoris using GrBref substrate by spectrofluorometry relative to control. The gist of the method: as §1
Chain of Granzyme B (Homo sapiens) (P10144 whole entry): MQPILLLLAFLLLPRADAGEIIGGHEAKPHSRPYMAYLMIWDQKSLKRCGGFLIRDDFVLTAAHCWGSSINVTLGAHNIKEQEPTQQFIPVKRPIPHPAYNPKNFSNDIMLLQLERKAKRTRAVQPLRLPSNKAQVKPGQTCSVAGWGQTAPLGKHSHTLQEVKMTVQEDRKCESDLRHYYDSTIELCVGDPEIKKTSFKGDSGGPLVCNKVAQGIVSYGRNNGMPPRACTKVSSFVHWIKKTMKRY
Assay [4] deals with T2, Granzyme M (Homo sapiens) (UniProt P51124).
T2 sequence (whole entry): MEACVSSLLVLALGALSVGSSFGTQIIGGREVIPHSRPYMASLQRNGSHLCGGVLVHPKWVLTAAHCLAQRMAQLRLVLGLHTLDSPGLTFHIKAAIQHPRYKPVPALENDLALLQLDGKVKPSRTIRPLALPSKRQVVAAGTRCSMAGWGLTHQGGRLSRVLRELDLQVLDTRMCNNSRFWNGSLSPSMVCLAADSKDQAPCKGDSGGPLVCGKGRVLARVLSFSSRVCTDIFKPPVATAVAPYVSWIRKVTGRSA
Nature of the assay: Inhibition of Granzyme M (unknown origin) expressed in Pichia pastoris using Ac-Lys-Val-Pro-Leu-ACC substrate by spectrofluorometry relative to control. The gist of the method:
as §1

The target in assay [5] is T3, Myeloblastin (Homo sapiens) (UniProt P24158).
T3 sequence (whole entry): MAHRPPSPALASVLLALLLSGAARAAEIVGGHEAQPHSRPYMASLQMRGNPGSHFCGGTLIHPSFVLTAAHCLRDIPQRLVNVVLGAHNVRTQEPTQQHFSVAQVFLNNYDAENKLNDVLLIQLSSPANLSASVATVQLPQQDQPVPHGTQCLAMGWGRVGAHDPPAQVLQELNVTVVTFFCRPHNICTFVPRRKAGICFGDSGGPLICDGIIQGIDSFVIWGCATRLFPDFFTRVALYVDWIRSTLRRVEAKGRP
In words: Inhibition of PR3 (unknown origin) expressed in Pichia pastoris using Ac-Glu(O-Bzl)-Lys(Ac)-Hyp(Bzl)-Nva-ACC substrate by spectrofluorometry relative to control. In a few lines:
as §1

Assay [6] deals with T4, Neutrophil elastase (Homo sapiens) (UniProt P08246).
T4 sequence (whole entry): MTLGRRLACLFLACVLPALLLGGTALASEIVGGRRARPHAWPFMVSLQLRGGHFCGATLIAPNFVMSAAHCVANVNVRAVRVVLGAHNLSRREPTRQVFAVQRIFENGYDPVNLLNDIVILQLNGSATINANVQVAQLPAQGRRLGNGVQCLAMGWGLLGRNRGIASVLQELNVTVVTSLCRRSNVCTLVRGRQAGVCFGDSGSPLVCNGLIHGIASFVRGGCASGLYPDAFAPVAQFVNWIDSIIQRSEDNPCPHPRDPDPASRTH
In words: Inhibition of human neutrophil elastase expressed in Pichia pastoris using Ac-Arg(NO)2-Glu(Bzl)-Oic-Abu-ACC substrate by spectrofluorometry relative to control. The gist of the method: as §1

In assay [7] the target is T5, Granzyme K (Homo sapiens) (UniProt P49863).
T5 sequence (whole entry): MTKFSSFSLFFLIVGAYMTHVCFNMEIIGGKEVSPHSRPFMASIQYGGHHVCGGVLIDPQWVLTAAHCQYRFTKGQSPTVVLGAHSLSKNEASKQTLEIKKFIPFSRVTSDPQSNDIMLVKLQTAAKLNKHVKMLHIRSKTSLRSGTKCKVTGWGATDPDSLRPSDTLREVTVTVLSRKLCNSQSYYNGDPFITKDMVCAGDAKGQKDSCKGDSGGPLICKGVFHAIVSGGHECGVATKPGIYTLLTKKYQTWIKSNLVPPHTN
Nature of the assay: Inhibition of Granzyme K (unknown origin) expressed in Pichia pastoris using GrKref substrate by spectrofluorometry relative to control. The conditions noted are these: concentration not given here. In a few lines: as §1

Assay [8] has as its target T1, Granzyme A (Homo sapiens). Nature of the assay: Binding affinity to Granzyme A (unknown origin) expressed in Pichia pastoris assessed as appearance of fluorescent 35 kDa species at enzyme to probe ratio was 1:1 incubated for 5 mins by SDS-PAGE based in-gel detection method. The gist of the method: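 Recombinant GrA (Pichia pastoris) at 250 nM with 250 nM Cy5 probe (1:1) in Tris/NaCl/CaCl2/Tween-20 buffer pH 7.5, 37 °C, for 0–120 min. Reduced in SDS/DTT at 95 °C, run on 4–12% Bis-Tris SDS-PAGE, transferred to nitrocellulose, fluorescence read at 658 nm.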

Assay [9] concerns the target T1, Granzyme A (Homo sapiens). In words: Binding affinity to Granzyme A (unknown origin) expressed in Pichia pastoris assessed as minimum concentration needed for GrA labeling at enzyme to probe ratio was 1:1 incubated for 5 to 30 mins by SDS-PAGE based in-gel detection method. In a few lines:
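Recombinant GrA (Pichia pastoris), 250 nM, with probe at 10–500 nM for 30 min at 37 °C in pH 7.5 Tris/NaCl/CaCl2/Tween-20 buffer. SDS/DTT reduction, 4–12% Bis-Tris SDS-PAGE, transfer, and probe fluorescence at 658 nm, used to estimate the lowest labeling concentration.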

Assay [10] addresses T1, Granzyme A (Homo sapiens). Nature of the assay: Binding affinity to Granzyme A active form (unknown origin) expressed in Pichia pastoris by Western blot analysis. The gist of the method: (§2)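 Active GrA or proenzyme diluted to 250 nM final in pH 7.5 assay buffer, with or without 1 h preincubation with 1 μM diphenyl phosphonate inhibitor at 37 °C. Probe added at 500 nM final for another 1 h, then SDS/DTT, SDS-PAGE and transfer. Probe read at 658 nm, anti-GrA rabbit monoclonal with Alexa 488 secondary.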
For orientation: Immunoblotting shows a protein as a band on a membrane.

Assay [11] addresses T1, Granzyme A (Homo sapiens). Nature of the assay: Binding affinity to Granzyme A zymogen form (unknown origin) expressed in Pichia pastoris by Western blot analysis. The gist of the method: as §2
Assay [12] concerns the target T1, Granzyme A (Homo sapiens). In words: Binding affinity to Granzyme A active form (unknown origin) expressed in Pichia pastoris at 500 nM in presence of 1 uM methyl 4-[(3S)-3-[[2-[(2S)-2-[(1-diphenoxyphosphoryl-4-guanidinobutyl)carbamoyl]-2,3,3a,4,5,6,7,7a-octahydroindol-1-yl]-2-oxoethyl]carbamoyl]-3,4-dihydro-1H-isoquinolin-2-yl]-4-oxobutanoate by Western blot analysis. The gist of the method: as §2

The target of assay [13] is T1, Granzyme A (Homo sapiens). In words: Binding affinity to Granzyme A zymogen form (unknown origin) expressed in Pichia pastoris at 500 nM in presence of 1 uM compound 3 by Western blot analysis. In a few lines: as §2
The target of assay [14] is T1, Granzyme A (Homo sapiens). Nature of the assay: Binding affinity to Granzyme A in human NK92 cells at 250 nM to 2 uM incubated for 1 hr by SDS-PAGE based in-gel detection assay. It is filed as cell-based.
In assay [15] the target is T1, Granzyme A (Homo sapiens). Nature of the assay: Binding affinity to Granzyme A in human NK92 cells at 1 uM measured 30 mins to 2 hrs post dose by SDS-PAGE analysis. It is filed as cell-based.
The target of assay [16] is T1, Granzyme A (Homo sapiens). Nature of the assay: Binding affinity to Granzyme A in human NK92 cells at 1 uM treated 1 hr after GrA covalent inhibitor methyl 4-[(3S)-3-[[2-[(2S)-2-[(1-diphenoxyphosphoryl-4-guanidinobutyl)carbamoyl]-2,3,3a,4,5,6,7,7a-octahydroindol-1-yl]-2-oxoethyl]carbamoyl]-3,4-dihydro-1H-isoquinolin-2-yl]-4-oxobutanoate dosing and measured 30 mins to 2 hrs post dose by SDS-PAGE analysis. It is filed as cell-based.

For orientation: inhibition means the share of the control response that was lost under treatment.

Take `CN1\C(=C/C=C/C=C/C2N(CCCCCC(=O)NCCCCCC(=O)N3Cc4ccccc4C[C@H]3C(=O)NCC(=O)N3C4CCCCC4C[C@H]3C(=O)NC(CCCNC(=N)N)P(=O)(Oc3ccccc3)Oc3ccccc3)c3ccccc3C2(C)C)C(C)(C)c2ccccc21` (stereo partly specified): the Ratio in assay [1] stood at 3520 s⁻¹ M⁻¹. The inhibition result in assay [2], in [3], in [4], in assay [5] and in assay [6] was “inactive” throughout. In assay [7], this compound registered an inhibition of 3%. In addition, the result in assay [8], in [10], in [14] and in assay [15] was Active. Besides, the MEC in assay [9] was 50 nM. For the same compound, the outcome in assay [11], in assay [12], in assay [13] and in assay [16] was inactive.
